{
  "source": "ChEMBL document CHEMBL3853270",
  "about": "“Influence of Birch Bark Triterpenes on Keratinocytes and Fibroblasts from Diabetic and Nondiabetic Donors” (2016)",
  "type_in_all_cases": "functional",
  "key": {"Fibroblast [1]": {"system": "Fibroblast", "experiment": "Effect on pro-inflammatory related gene expression in non-diabetic adult human primary fibroblasts assessed as PTGS2 mRNA levels at 9.81 uM after 6 hrs by qPCR analysis"}, "Keratinocyte [2]": {"system": "Keratinocyte", "experiment": "Effect on MMP1 mRNA expression levels in diabetic adult human primary keratinocytes at 1.96 uM after 6 hrs by qPCR analysis", "procedure,_shortened": "(§1)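 Primary keratinocytes from nondiabetic young and adult and diabetic adult donors; 400 000 cells per sample, 6 h exposure at 1.96 or 9.81 μM. RNA extracted and read on a high-throughput qPCR chip. Results are fold change versus 0.1% DMSO solvent control from 5−7 independent experiments over two donors per group, SD, one-way ANOVA with Bonferroni post-test.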"}, "Keratinocyte [3]": {"system": "Keratinocyte", "experiment": "Effect on pro-inflammatory related gene expression in non-diabetic adult human primary keratinocytes assessed as IL1B mRNA levels at 9.81 uM after 6 hrs by qPCR analysis"}, "Keratinocyte [4]": {"system": "Keratinocyte", "experiment": "Effect on pro-inflammatory related gene expression in non-diabetic adult human primary keratinocytes assessed as PTGS2 mRNA levels at 9.81 uM after 6 hrs by qPCR analysis"}, "Keratinocyte [5]": {"system": "Keratinocyte", "experiment": "Effect on chemokines related gene expression in diabetic adult human primary keratinocytes assessed as IL8 mRNA levels at 1.96 uM after 6 hrs by qPCR analysis"}, "Fibroblast [6]": {"system": "Fibroblast", "experiment": "Effect on transcription factor related gene expression in non-diabetic adult human primary fibroblasts assessed as JUN mRNA levels at 9.81 uM after 6 hrs by qPCR analysis"}, "Keratinocyte [7]": {"system": "Keratinocyte", "experiment": "Effect on transcription factor related gene expression in diabetic adult human primary keratinocytes assessed as JUN mRNA levels at 9.81 uM after 6 hrs by qPCR analysis"}, "[8]": {"experiment": "Effect on wound healing activity in non-diabetic adult human primary keratinocytes assessed as upregulation of IL1RA protein levels at 1.96 uM after 24 hrs by bead-based suspension array analysis", "settings": "Keratinocyte"}, "Fibroblast [9]": {"system": "Fibroblast", "experiment": "Effect on transcription factor related gene expression in non-diabetic young human primary fibroblasts assessed as JUN mRNA levels at 9.81 uM after 6 hrs by qPCR analysis"}, "Fibroblast [10]": {"system": "Fibroblast", "experiment": "Effect on chemokines related gene expression in non-diabetic young human primary fibroblasts assessed as CCL2 mRNA levels at 9.81 uM after 6 hrs by qPCR analysis", "procedure,_shortened": "(§2)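 Primary human dermal fibroblasts (young or adult nondiabetic, adult diabetic donor) were treated for 6 h against a 0.1% DMSO solvent control. RNA from 320 000 cells per sample was measured by Fluidigm Biomark high-throughput qPCR. Values are fold change relative to solvent control, from four independent experiments, with SD. One-way ANOVA with Bonferroni post-test was applied.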"}, "Keratinocyte [11]": {"system": "Keratinocyte", "experiment": "Effect on antiinflammatory related gene expression in diabetic adult human primary keratinocytes assessed as NFKBIA mRNA levels at 9.81 uM after 6 hrs by qPCR analysis", "procedure,_shortened": "as §1"}, "Fibroblast [12]": {"system": "Fibroblast", "experiment": "Effect on chemokines related gene expression in non-diabetic adult human primary fibroblasts assessed as IL8 mRNA levels at 1.96 uM after 6 hrs by qPCR analysis"}, "Fibroblast [13]": {"system": "Fibroblast", "experiment": "Effect on growth factor related gene expression in diabetic adult human primary fibroblasts assessed as VEGFA mRNA levels at 9.81 uM after 6 hrs by qPCR analysis", "procedure,_shortened": "as §2"}, "Fibroblast [14]": {"system": "Fibroblast", "experiment": "Effect on chemokines related gene expression in non-diabetic young human primary fibroblasts assessed as IL8 mRNA levels at 1.96 uM after 6 hrs by qPCR analysis", "procedure,_shortened": "as §2"}, "Fibroblast [15]": {"system": "Fibroblast", "experiment": "Effect on actin cytoskeleton in human diabetic primary fibroblasts assessed as formation of thin elongated cellular body at 10 nM after 2 hrs by rhodamine phalloidin-staining based fluorescence microscopic analysis", "procedure,_shortened": "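Subconfluent cells on glass coverslips, collagen type I coated for fibroblasts; keratinocytes starved 2 days before stimulation. Exposure 2 h, then rhodamine-phalloidin staining (1:25 in PBS) and fluorescence microscopy. Controls were DMSO as solvent and PDGF (fibroblasts) or CNF1 (keratinocytes). Where used, p38-MAPK inhibitor LN 950 (100 nM) was added 30 min beforehand.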"}, "Fibroblast [16]": {"system": "Fibroblast", "experiment": "Effect on chemokines related gene expression in non-diabetic adult human primary fibroblasts assessed as IL8 mRNA levels at 9.81 uM after 6 hrs by qPCR analysis"}, "Keratinocyte [17]": {"system": "Keratinocyte", "experiment": "Effect on growth factor related gene expression in non-diabetic young human primary keratinocytes assessed as VEGFA mRNA levels at 1.96 uM after 6 hrs by qPCR analysis", "procedure,_shortened": "(§3)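 Primary human keratinocytes (nondiabetic young or adult, diabetic adult donors) were exposed to compound for 6 h, with 0.1% DMSO as solvent control. Total RNA came from 400 000 cells per sample and was assayed on a Fluidigm Biomark high-throughput qPCR chip. Results are fold change vs solvent control, from 2−4 independent experiments on two donors per group, with SD. Groups were compared by one-way ANOVA with Bonferroni post-test.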"}, "Fibroblast [18]": {"system": "Fibroblast", "experiment": "Effect on pro-inflammatory related gene expression in non-diabetic young human primary fibroblasts assessed as IL1B mRNA levels at 9.81 uM after 6 hrs by qPCR analysis"}, "Keratinocyte [19]": {"system": "Keratinocyte", "experiment": "Effect on antioxidant related gene expression in non-diabetic adult human primary keratinocytes assessed as SOD2 mRNA levels at 9.81 uM after 6 hrs by qPCR analysis"}, "Fibroblast [20]": {"system": "Fibroblast", "experiment": "Effect on chemokines related gene expression in non-diabetic adult human primary fibroblasts assessed as CCL2 mRNA levels at 9.81 uM after 6 hrs by qPCR analysis"}, "Fibroblast [21]": {"system": "Fibroblast", "experiment": "Effect on chemokines related gene expression in diabetic adult human primary fibroblasts assessed as CCL2 mRNA levels at 9.81 uM after 6 hrs by qPCR analysis"}, "Fibroblast [22]": {"system": "Fibroblast", "experiment": "Effect on chemokines related gene expression in non-diabetic adult human primary fibroblasts assessed as WDR26 mRNA levels at 9.81 uM after 6 hrs by qPCR analysis"}, "Keratinocyte [23]": {"system": "Keratinocyte", "experiment": "Effect on chemokines related gene expression in diabetic adult human primary keratinocytes assessed as CXCL10 mRNA levels at 1.96 uM after 6 hrs by qPCR analysis"}, "Keratinocyte [24]": {"system": "Keratinocyte", "experiment": "Effect on antioxidant related gene expression in non-diabetic young human primary keratinocytes assessed as SOD2 mRNA levels at 1.96 uM after 6 hrs by qPCR analysis"}, "Fibroblast [25]": {"system": "Fibroblast", "experiment": "Effect on antiinflammatory related gene expression in diabetic adult human primary fibroblasts assessed as NFKBIA mRNA levels at 1.96 uM after 6 hrs by qPCR analysis", "procedure,_shortened": "(§4)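 Primary dermal fibroblasts from one nondiabetic young, one nondiabetic adult and one diabetic adult donor; 320 000 cells per sample, 6 h at 1.96 or 9.81 μM. RNA measured on a high-throughput qPCR chip. Fold change versus 0.1% DMSO control, four independent experiments, SD, one-way ANOVA with Bonferroni post-test.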"}, "Fibroblast [26]": {"system": "Fibroblast", "experiment": "Effect on antioxidant related gene expression in non-diabetic young human primary fibroblasts assessed as SOD2 mRNA levels at 9.81 uM after 6 hrs by qPCR analysis"}, "Keratinocyte [27]": {"system": "Keratinocyte", "experiment": "Effect on growth factor related gene expression in non-diabetic young human primary keratinocytes assessed as GDF15 mRNA levels at 9.81 uM after 6 hrs by qPCR analysis", "procedure,_shortened": "as §3"}, "Keratinocyte [28]": {"system": "Keratinocyte", "experiment": "Effect on growth factor related gene expression in non-diabetic adult human primary keratinocytes assessed as PDGFB mRNA levels at 9.81 uM after 6 hrs by qPCR analysis", "procedure,_shortened": "as §3"}, "Fibroblast [29]": {"system": "Fibroblast", "experiment": "Effect on antiinflammatory related gene expression in diabetic adult human primary fibroblasts assessed as NFKBIA mRNA levels at 9.81 uM after 6 hrs by qPCR analysis", "procedure,_shortened": "as §4"}},
  "note": "Activity calls are given as the source filed them. No cut-off for these calls is given here.",
  "data": [
    {"molecule": "C=C(C)[C@@H]1CC[C@]2(CO)CC[C@]3(C)[C@H](CC[C@@H]4[C@@]5(C)CC[C@H](O)C(C)(C)[C@@H]5CC[C@]43C)[C@@H]12", "note": "[BETULIN]", "values": [
      {"measurement": "fold change (FC)", "setting": "Fibroblast [1]", "value": 179},
      {"measurement": "fold change (FC)", "setting": "Keratinocyte [2]", "value": 1.2},
      {"measurement": "fold change (FC)", "setting": "Keratinocyte [3]", "value": 0.9},
      {"measurement": "fold change (FC)", "setting": "Keratinocyte [4]", "value": 1.3},
      {"measurement": "fold change (FC)", "setting": "Keratinocyte [5]", "value": 16.5},
      {"measurement": "fold change (FC)", "setting": "Fibroblast [6]", "value": 3.1},
      {"measurement": "fold change (FC)", "setting": "Keratinocyte [7]", "value": 1.7},
      {"measurement": "Activity", "setting": "[8]", "value": "Active"},
      {"measurement": "fold change (FC)", "setting": "Fibroblast [9]", "value": 1.6},
      {"measurement": "fold change (FC)", "setting": "Fibroblast [10]", "value": 4.3},
      {"measurement": "fold change (FC)", "setting": "Keratinocyte [11]", "value": 2},
      {"measurement": "fold change (FC)", "setting": "Fibroblast [12]", "value": 702},
      {"measurement": "fold change (FC)", "setting": "Fibroblast [13]", "value": 2},
      {"measurement": "fold change (FC)", "setting": "Fibroblast [14]", "value": 23.5},
      {"measurement": "Activity", "setting": "Fibroblast [15]", "value": "Active"},
      {"measurement": "fold change (FC)", "setting": "Fibroblast [16]", "value": 991},
      {"measurement": "fold change (FC)", "setting": "Keratinocyte [17]", "value": 1.3},
      {"measurement": "fold change (FC)", "setting": "Fibroblast [18]", "value": 5.7},
      {"measurement": "fold change (FC)", "setting": "Keratinocyte [19]", "value": 1.6},
      {"measurement": "fold change (FC)", "setting": "Fibroblast [20]", "value": 197},
      {"measurement": "fold change (FC)", "setting": "Fibroblast [21]", "value": 1.7},
      {"measurement": "fold change (FC)", "setting": "Fibroblast [22]", "value": 1.3},
      {"measurement": "fold change (FC)", "setting": "Keratinocyte [23]", "value": 6},
      {"measurement": "fold change (FC)", "setting": "Keratinocyte [24]", "value": 1.3},
      {"measurement": "fold change (FC)", "setting": "Fibroblast [25]", "value": 3.1},
      {"measurement": "fold change (FC)", "setting": "Fibroblast [26]", "value": 2.2},
      {"measurement": "fold change (FC)", "setting": "Keratinocyte [27]", "value": 1.1},
      {"measurement": "fold change (FC)", "setting": "Keratinocyte [28]", "value": 0.9},
      {"measurement": "fold change (FC)", "setting": "Fibroblast [29]", "value": 1.4}
    ]}
  ]
}
